target: Receptor-type tyrosine-protein phosphatase F (Homo sapiens) (UniProt P10586); assay: Inhibitory activity against phosphatase (LAR) at a concentration of 100 uM
Method in brief: (§1)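 Purified recombinant human enzyme constructs; PTP1B is a C-terminally truncated soluble form, tested alongside LAR and SHP-2. Activity is read as the initial rate of p-nitrophenyl phosphate (pNPP) hydrolysis and reported as percent inhibition. PTP1B is tested at 100, 10 and 1 µM, or 10 and 1 µM in the salicylate series; LAR and SHP-2 at 100 µM.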

Chain of Receptor-type tyrosine-protein phosphatase F (Homo sapiens) (P10586 whole entry, the tested form may be a part): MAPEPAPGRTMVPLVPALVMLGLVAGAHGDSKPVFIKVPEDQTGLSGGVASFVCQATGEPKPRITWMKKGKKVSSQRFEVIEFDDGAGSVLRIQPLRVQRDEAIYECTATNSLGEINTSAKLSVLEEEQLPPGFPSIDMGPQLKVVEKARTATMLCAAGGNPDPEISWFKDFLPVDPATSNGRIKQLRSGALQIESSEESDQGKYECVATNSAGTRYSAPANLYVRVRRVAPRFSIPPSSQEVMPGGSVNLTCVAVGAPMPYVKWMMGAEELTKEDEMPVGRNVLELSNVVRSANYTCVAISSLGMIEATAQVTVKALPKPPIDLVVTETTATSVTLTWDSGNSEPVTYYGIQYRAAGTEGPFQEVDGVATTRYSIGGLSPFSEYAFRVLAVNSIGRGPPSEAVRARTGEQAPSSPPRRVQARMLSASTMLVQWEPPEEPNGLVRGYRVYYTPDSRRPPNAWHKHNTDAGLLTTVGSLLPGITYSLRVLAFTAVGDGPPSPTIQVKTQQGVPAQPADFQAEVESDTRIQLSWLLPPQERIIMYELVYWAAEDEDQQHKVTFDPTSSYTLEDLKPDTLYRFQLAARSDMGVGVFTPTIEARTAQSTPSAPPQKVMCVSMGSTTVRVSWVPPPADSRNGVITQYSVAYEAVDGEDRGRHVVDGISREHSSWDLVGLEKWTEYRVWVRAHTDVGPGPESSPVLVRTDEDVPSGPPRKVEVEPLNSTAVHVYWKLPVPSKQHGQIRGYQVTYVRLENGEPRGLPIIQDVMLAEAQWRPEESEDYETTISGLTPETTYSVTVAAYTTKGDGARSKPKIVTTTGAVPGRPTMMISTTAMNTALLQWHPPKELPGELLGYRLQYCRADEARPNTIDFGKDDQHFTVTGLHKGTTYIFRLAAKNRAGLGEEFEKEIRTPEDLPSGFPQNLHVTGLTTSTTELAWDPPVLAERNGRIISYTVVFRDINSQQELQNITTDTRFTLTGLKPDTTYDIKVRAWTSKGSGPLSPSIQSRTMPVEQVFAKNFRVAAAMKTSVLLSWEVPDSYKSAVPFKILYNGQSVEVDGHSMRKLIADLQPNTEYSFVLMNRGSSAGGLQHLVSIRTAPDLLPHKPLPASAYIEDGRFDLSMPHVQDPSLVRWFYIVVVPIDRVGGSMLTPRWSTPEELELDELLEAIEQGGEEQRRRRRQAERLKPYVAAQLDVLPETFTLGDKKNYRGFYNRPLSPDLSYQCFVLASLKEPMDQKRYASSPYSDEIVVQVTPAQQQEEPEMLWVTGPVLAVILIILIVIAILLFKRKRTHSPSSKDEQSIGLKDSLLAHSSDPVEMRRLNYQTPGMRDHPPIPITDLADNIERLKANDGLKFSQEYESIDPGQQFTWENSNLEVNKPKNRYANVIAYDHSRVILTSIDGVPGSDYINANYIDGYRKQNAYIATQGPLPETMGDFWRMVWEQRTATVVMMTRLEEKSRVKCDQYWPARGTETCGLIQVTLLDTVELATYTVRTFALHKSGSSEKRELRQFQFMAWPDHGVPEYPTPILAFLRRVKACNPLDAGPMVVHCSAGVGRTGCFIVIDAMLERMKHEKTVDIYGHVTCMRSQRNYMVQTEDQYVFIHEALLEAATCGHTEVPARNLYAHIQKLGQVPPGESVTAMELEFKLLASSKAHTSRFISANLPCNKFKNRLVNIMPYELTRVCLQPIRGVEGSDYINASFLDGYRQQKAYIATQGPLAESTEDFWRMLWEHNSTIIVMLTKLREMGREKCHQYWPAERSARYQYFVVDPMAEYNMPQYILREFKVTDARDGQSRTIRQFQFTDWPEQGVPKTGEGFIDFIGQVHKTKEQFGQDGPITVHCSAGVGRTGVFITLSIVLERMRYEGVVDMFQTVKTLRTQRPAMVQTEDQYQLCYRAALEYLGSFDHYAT

SMILES | inhibition [%]
CCCCCNC(=O)[C@H](Cc1ccc(OC(C(=O)O)C(=O)O)cc1)NC(=O)[C@H](Cc1ccccc1)NS(C)(=O)=O | 0
CCCCCNC(=O)[C@H](Cc1ccc(OC(C(=O)O)C(=O)O)cc1)NC(=O)[C@H](Cc1ccccc1)NC(=O)CCN(CC)CC | 0
CCCCCNC(=O)[C@H](Cc1ccc(OCC(=O)O)c(C(=O)O)c1)NC(=O)[C@H](CCOCOC)NC(=O)OC(C)(C)C | 0
CCCCCNC(=O)[C@H](Cc1ccc(OC(C(=O)O)C(=O)O)cc1)NC(=O)[C@H](CC(C)C)NC(=O)OC(C)(C)C | 3
CCCCCNC(=O)[C@H](Cc1ccc(OC(C(=O)O)C(=O)O)cc1)NC(=O)[C@H](CC1CCCCC1)NC(=O)OC(C)(C)C | 4
CCCCCNC(=O)[C@H](Cc1ccc(OCC(=O)O)c(C(=O)O)c1)NC(=O)[C@H](Cc1ccccc1)NC(=O)Cc1ccc(C)cc1 | 6
CCCCCNC(=O)[C@H](Cc1ccc(OCC(=O)O)c(C(=O)O)c1)NC(=O)[C@H](CO)NC(=O)OC(C)(C)C | 1

tested on: not listed separately; assay: Uptake of 2-DOG (2-deoxyglucose) into L6 myocytes in the presence of half-maximal concentration of insulin at 100 uM; type: functional, Rattus norvegicus
Method in brief: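 L6 myotubes are exposed to compound at 100 µM with 10 nM insulin, a dose eliciting about 50% of maximal uptake. The initial rate of 2-[3H]deoxyglucose uptake is measured, with L-[14C]glucose marking extracellular space, and normalized to recovered lysate protein. Net insulin-dependent transport with inhibitor is expressed as a percent of that without inhibitor.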

SMILES | Control Uptake [%]
CCCCCNC(=O)[C@H](Cc1ccc(OC(C(=O)O)C(=O)O)cc1)NC(=O)[C@H](Cc1ccccc1)NS(C)(=O)=O | 93
CCCCCNC(=O)[C@H](Cc1ccc(OC(C(=O)O)C(=O)O)cc1)NC(=O)[C@H](Cc1ccccc1)NC(=O)CCN(CC)CC | 89
CCCCCNC(=O)[C@H](Cc1ccc(OCC(=O)O)c(C(=O)O)c1)NC(=O)[C@H](CCOCOC)NC(=O)OC(C)(C)C | 113
CCCCCNC(=O)[C@H](Cc1ccc(OC(C(=O)O)C(=O)O)cc1)NC(=O)[C@H](CC(C)C)NC(=O)OC(C)(C)C | 84
CCCCCNC(=O)[C@H](Cc1ccc(OC(C(=O)O)C(=O)O)cc1)NC(=O)[C@H](CC1CCCCC1)NC(=O)OC(C)(C)C | 93
CCCCCNC(=O)[C@H](Cc1ccc(OCC(=O)O)c(C(=O)O)c1)NC(=O)[C@H](Cc1ccccc1)NC(=O)Cc1ccc(C)cc1 | 77
CCCCCNC(=O)[C@H](Cc1ccc(OCC(=O)O)c(C(=O)O)c1)NC(=O)[C@H](CO)NC(=O)OC(C)(C)C | 84

target: T1, Tyrosine-protein phosphatase non-receptor type 11 (Homo sapiens) (UniProt Q06124); assay: Inhibition of recombinant human phosphatase (SHP-2) at a concentration of 100 uM; method in brief: as §1
T1 sequence (whole entry): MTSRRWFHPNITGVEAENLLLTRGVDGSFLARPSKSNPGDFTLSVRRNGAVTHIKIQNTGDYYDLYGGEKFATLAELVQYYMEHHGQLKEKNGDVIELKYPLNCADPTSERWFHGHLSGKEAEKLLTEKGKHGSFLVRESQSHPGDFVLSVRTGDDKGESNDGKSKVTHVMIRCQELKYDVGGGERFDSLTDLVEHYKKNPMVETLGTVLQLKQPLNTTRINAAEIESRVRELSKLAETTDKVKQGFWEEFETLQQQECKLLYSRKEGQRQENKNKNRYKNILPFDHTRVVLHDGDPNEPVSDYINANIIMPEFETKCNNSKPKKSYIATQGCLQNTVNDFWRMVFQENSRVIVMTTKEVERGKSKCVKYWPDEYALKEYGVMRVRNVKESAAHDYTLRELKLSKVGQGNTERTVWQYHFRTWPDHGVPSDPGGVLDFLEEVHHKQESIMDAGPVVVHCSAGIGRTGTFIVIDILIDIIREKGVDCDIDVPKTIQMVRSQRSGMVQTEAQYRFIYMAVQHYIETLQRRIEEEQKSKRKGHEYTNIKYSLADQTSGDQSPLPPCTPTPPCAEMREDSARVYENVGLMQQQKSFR

SMILES | inhibition [%]
CCCCCNC(=O)[C@H](Cc1ccc(OC(C(=O)O)C(=O)O)cc1)NC(=O)[C@H](Cc1ccccc1)NS(C)(=O)=O | 8
CCCCCNC(=O)[C@H](Cc1ccc(OC(C(=O)O)C(=O)O)cc1)NC(=O)[C@H](Cc1ccccc1)NC(=O)CCN(CC)CC | 14
CCCCCNC(=O)[C@H](Cc1ccc(OCC(=O)O)c(C(=O)O)c1)NC(=O)[C@H](CCOCOC)NC(=O)OC(C)(C)C | 6
CCCCCNC(=O)[C@H](Cc1ccc(OC(C(=O)O)C(=O)O)cc1)NC(=O)[C@H](CC(C)C)NC(=O)OC(C)(C)C | 5
CCCCCNC(=O)[C@H](Cc1ccc(OC(C(=O)O)C(=O)O)cc1)NC(=O)[C@H](CC1CCCCC1)NC(=O)OC(C)(C)C | 0
CCCCCNC(=O)[C@H](Cc1ccc(OCC(=O)O)c(C(=O)O)c1)NC(=O)[C@H](Cc1ccccc1)NC(=O)Cc1ccc(C)cc1 | 20
CCCCCNC(=O)[C@H](Cc1ccc(OCC(=O)O)c(C(=O)O)c1)NC(=O)[C@H](CO)NC(=O)OC(C)(C)C | 4

target: T2, Tyrosine-protein phosphatase non-receptor type 1 (Homo sapiens) (UniProt P18031); assay: Inhibitory activity against human protein tyrosine phosphatase 1B (PTP1B) at a concentration of 1 uM; method in brief: as §1
T2 sequence (whole entry): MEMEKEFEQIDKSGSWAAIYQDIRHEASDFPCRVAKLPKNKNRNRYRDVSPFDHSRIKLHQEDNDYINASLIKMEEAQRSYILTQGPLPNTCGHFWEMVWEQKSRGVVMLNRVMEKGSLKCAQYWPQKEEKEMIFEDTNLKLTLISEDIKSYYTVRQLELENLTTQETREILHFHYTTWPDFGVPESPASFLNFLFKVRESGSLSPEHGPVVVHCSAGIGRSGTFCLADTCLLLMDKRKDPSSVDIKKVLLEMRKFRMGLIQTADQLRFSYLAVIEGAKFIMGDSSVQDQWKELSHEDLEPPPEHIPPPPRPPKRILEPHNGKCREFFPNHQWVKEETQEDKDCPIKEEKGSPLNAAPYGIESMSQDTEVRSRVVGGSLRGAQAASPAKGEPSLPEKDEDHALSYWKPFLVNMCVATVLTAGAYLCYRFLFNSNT

SMILES | inhibition [%]
CCCCCNC(=O)[C@H](Cc1ccc(OC(C(=O)O)C(=O)O)cc1)NC(=O)[C@H](Cc1ccccc1)NS(C)(=O)=O | 9
CCCCCNC(=O)[C@H](Cc1ccc(OC(C(=O)O)C(=O)O)cc1)NC(=O)[C@H](Cc1ccccc1)NC(=O)CCN(CC)CC | 12
CCCCCNC(=O)[C@H](Cc1ccc(OCC(=O)O)c(C(=O)O)c1)NC(=O)[C@H](CCOCOC)NC(=O)OC(C)(C)C | 6
CCCCCNC(=O)[C@H](Cc1ccc(OC(C(=O)O)C(=O)O)cc1)NC(=O)[C@H](CC(C)C)NC(=O)OC(C)(C)C | 4
CCCCCNC(=O)[C@H](Cc1ccc(OC(C(=O)O)C(=O)O)cc1)NC(=O)[C@H](CC1CCCCC1)NC(=O)OC(C)(C)C | 1
CCCCCNC(=O)[C@H](Cc1ccc(OCC(=O)O)c(C(=O)O)c1)NC(=O)[C@H](Cc1ccccc1)NC(=O)Cc1ccc(C)cc1 | 39
CCCCCNC(=O)[C@H](Cc1ccc(OCC(=O)O)c(C(=O)O)c1)NC(=O)[C@H](CO)NC(=O)OC(C)(C)C | 11

target: T2, Tyrosine-protein phosphatase non-receptor type 1 (Homo sapiens); assay: Inhibitory activity against human protein tyrosine phosphatase 1B (PTP1B) at a concentration of 100 uM; method in brief: as §1

SMILES | inhibition [%]
CCCCCNC(=O)[C@H](Cc1ccc(OC(C(=O)O)C(=O)O)cc1)NC(=O)[C@H](Cc1ccccc1)NS(C)(=O)=O | 86
CCCCCNC(=O)[C@H](Cc1ccc(OC(C(=O)O)C(=O)O)cc1)NC(=O)[C@H](Cc1ccccc1)NC(=O)CCN(CC)CC | 92
CCCCCNC(=O)[C@H](Cc1ccc(OC(C(=O)O)C(=O)O)cc1)NC(=O)[C@H](CC(C)C)NC(=O)OC(C)(C)C | 76
CCCCCNC(=O)[C@H](Cc1ccc(OC(C(=O)O)C(=O)O)cc1)NC(=O)[C@H](CC1CCCCC1)NC(=O)OC(C)(C)C | 88

target: T2, Tyrosine-protein phosphatase non-receptor type 1 (Homo sapiens); assay: Inhibitory activity against human protein tyrosine phosphatase 1B (PTP1B) at a concentration of 10 uM; method in brief: as §1

SMILES | inhibition [%]
CCCCCNC(=O)[C@H](Cc1ccc(OC(C(=O)O)C(=O)O)cc1)NC(=O)[C@H](Cc1ccccc1)NS(C)(=O)=O | 40
CCCCCNC(=O)[C@H](Cc1ccc(OC(C(=O)O)C(=O)O)cc1)NC(=O)[C@H](Cc1ccccc1)NC(=O)CCN(CC)CC | 54
CCCCCNC(=O)[C@H](Cc1ccc(OCC(=O)O)c(C(=O)O)c1)NC(=O)[C@H](CCOCOC)NC(=O)OC(C)(C)C | 42
CCCCCNC(=O)[C@H](Cc1ccc(OC(C(=O)O)C(=O)O)cc1)NC(=O)[C@H](CC(C)C)NC(=O)OC(C)(C)C | 24
CCCCCNC(=O)[C@H](Cc1ccc(OC(C(=O)O)C(=O)O)cc1)NC(=O)[C@H](CC1CCCCC1)NC(=O)OC(C)(C)C | 18
CCCCCNC(=O)[C@H](Cc1ccc(OCC(=O)O)c(C(=O)O)c1)NC(=O)[C@H](Cc1ccccc1)NC(=O)Cc1ccc(C)cc1 | 85
CCCCCNC(=O)[C@H](Cc1ccc(OCC(=O)O)c(C(=O)O)c1)NC(=O)[C@H](CO)NC(=O)OC(C)(C)C | 41
